The text below walks through data of ChEMBL document CHEMBL4229342, “Synthesis of novel proxyphylline derivatives with dual Anti-Candida albicans and anticancer activity” (Eur J Med Chem, 2018).

Each structure is given as a SMILES string. Calls of active or inactive are those of the source. The rule behind the calls is not given here.

Data set [1] has as its system Candida albicans. The data set is described as follows: Ratio of MFC for fungicidal activity against Candida albicans ATCC 90028 assessed as reduction in cell viability in RPMI medium in presence of sorbitol to MFC for fungicidal activity against Candida albicans ATCC 90028 assessed as reduction in cell viability in RPMI medium in absence of sorbitol. The data set is classed as functional.

Data set [2] can be described thus: In-vitro chitinolytic activity of the compound assessed as p-nitrophenyl release from N-acetyl-beta-D-glucosaminide at 20 uM by chitinolytic activity assay. The data set is classed as functional.
Data set [3] is described as follows: Toxicity in Galleria mellonella larvae infected with Candida albicans ATCC 90028 infected with 20 uM compound pre-treated cell suspensions assessed as survival incubated in dark for 144 hrs at 30 degC and measured every 24 hrs. The data set is classed as organism-based. The conditions noted are these: in vivo.
Data set [4] has as its system Candida albicans. The data set is described as follows: Antifungal activity against Candida albicans ATCC 90028 infected in Galleria mellonella larvae infected with 20 uM compound pre-treated cell suspensions assessed as melanization incubated in dark for 144 hrs at 30 degC and measured every 24 hrs (reference value: 65%). It counts as functional.
In data set [5] the test system is CCRF-CEM. The data set is described as follows: Antiproliferative activity against human CCRF-CEM cells assessed as cell viability at 100 uM after 72 hrs by MTT assay. The conditions noted are these: read-out: Activity. The data set is classed as functional. Summed up:
(§1)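 MTT viability assay in CCRF-CEM and MCF-7 cells after 72 h exposure at 25, 50, 100 and 200 µM. Results are relative to control cells without inhibitor in 0.5% DMSO. Done in triplicate; values are means ± SD of three independent experiments.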
On the technique in general: Tetrazolium assays rely on reduction of a dye to a coloured formazan, in cell work by metabolically active cells.

In data set [6] the test system is Candida albicans. The experiment in a line: Antibiofilm activity in Candida albicans ATCC 90028 assessed as beta-glucan uniform distribution at 20 uM after 18 hrs by Congo red staining-based confocal laser scanning microscopic analysis. It counts as functional, organism-based. An outline of the steps: (§2)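 Mature C. albicans biofilm cells were stained with 2% Congo Red to detect β-glucan exposure. They were imaged by confocal laser scanning microscopy as fluorescence and fluorescence/DIC overlays. Treated biofilms were compared with untreated control biofilm.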

The subject of data set [7] is Candida albicans. The experiment in a line: Antibiofilm activity in Candida albicans ATCC 90028 assessed as late apoptotic morphological changes by measuring reddish-orange fluorescence at 20 uM after 18 hrs by acridine orange/ethidium bromide staining-based confocal laser scanning fluorescence microscopic analysis. It counts as functional, organism-based.
The subject of data set [8] is Candida albicans. The experiment in a line: Antifungal activity against Candida albicans ATCC 90028 infected in Galleria mellonella larvae infected with 20 uM compound pre-treated cell suspensions assessed as reduction in fungal burden in dark for 144 hrs at 30 degC and measured every 24 hrs by hematoxylin and eosin staining-based light microscopic analysis. The data set is classed as functional, organism-based.

In data set [9] the test system is Candida albicans. The experiment in a line: Growth inhibition of Candida albicans ATCC 90028 at 0.0625 ug/ml incubated for 4 hrs at 35 degC by broth microdilution method relative to control. The data set is classed as functional. The conditions noted are these: ATCC 90028, 4 h, read-out: GI.
In data set [10] the test system is Candida albicans. The data set is described as follows: Disruption of cell wall in Candida albicans SC5314 assessed as decrease in chitin level after 18 hrs by calcofluor white staining-based flow cytometric analysis. The data set is classed as functional, organism-based.
Data set [11] relates to Candida albicans. The experiment in a line: Growth inhibition of Candida albicans ATCC 90028 at 8 ug/ml incubated for 4 hrs at 35 degC by broth microdilution method relative to control. It counts as functional. Conditions: ATCC 90028, 4 h, read-out: GI. (Broth dilution looks for growth in wells or tubes with falling amounts of substance.)
The test system of data set [12] is Candida albicans. The experiment in a line: Growth inhibition of Candida albicans ATCC 90028 at 2 ug/ml incubated for 4 hrs at 35 degC by broth microdilution method relative to control. Conditions: ATCC 90028, 4 h, read-out: GI. The data set is classed as functional.
In data set [13] the test system is CCRF-CEM. The data set is described as follows: Antiproliferative activity against human CCRF-CEM cells assessed as cell viability at 200 uM after 72 hrs by MTT assay. The conditions noted are these: read-out: Activity. The data set is classed as functional. An outline of the steps: as §1
The test system of data set [14] is Candida albicans. The data set is described as follows: Induction of apoptosis in Candida albicans ATCC 90028 planktonic forms assessed as effect on DNA content of necrotic cells at 4 to 16 ug/ml by ethidium bromide staining based gel electrophoresis and confocal laser scanning microscopy. It counts as functional, organism-based.
The subject of data set [15] is Candida albicans. The data set is described as follows: Inhibition of biofilm formation of Candida albicans ATCC 90028 at 20 uM […] by XTT assay. The data set is classed as functional.
The subject of data set [16] is Candida albicans. The data set is described as follows: Antifungal activity against Candida albicans ATCC 90028 infected in Galleria mellonella larvae infected with 20 uM compound pre-treated cell suspensions assessed as larvae survival incubated in dark for 144 hrs at 30 degC and measured every 24 hrs (reference value: 80%). The data set is classed as functional.

For data set [17], the system named is Candida albicans. The data set is described as follows: Fungicidal activity against Candida albicans ATCC 90028 assessed as log reduction in cell viability at 10 uM in RPMI medium in absence of sorbitol. The data set is classed as functional.
For data set [18], the system named is Candida albicans. The experiment in a line: Antifungal activity against Candida albicans ATCC 90028 infected in Galleria mellonella larvae infected with 31 uM compound pre-treated cell suspensions assessed as melanization incubated in dark for 144 hrs at 30 degC and measured every 24 hrs (reference value: 65%). The data set is classed as functional.
The subject of data set [19] is Candida albicans. The experiment in a line: Induction of exochitinase release in Candida albicans ATCC 90028 assessed as p-nitrophenyl release from chitobioside substrate C at 248 uM by chitinolytic activity assay. It counts as functional, organism-based.
Data set [20] deals with Galleria mellonella. The experiment in a line: Toxicity in Candida albicans ATCC 90028 infected Galleria mellonella larvae infected with 31 uM compound pre-treated cell suspensions assessed as improvement in larvae health index scores incubated in dark for 144 hrs at 30 degC and measured every 24 hrs. It counts as organism-based. Conditions: in vivo.
Data set [21] concerns Candida albicans. The data set is described as follows: Inhibition of biofilm formation of Candida albicans ATCC 90028 at 248 uM […] by XTT assay. The data set is classed as functional.
The test system of data set [22] is Candida albicans. The data set is described as follows: Induction of endochitinase release in Candida albicans ATCC 90028 assessed as p-nitrophenyl release from triacetylochitotriose substrate A at 248 uM by chitinolytic activity assay. It counts as functional, organism-based.
A short description of data set [23]: In-vitro chitinolytic activity of the compound assessed as p-nitrophenyl release from N-acetyl-beta-D-glucosaminide at 248 uM by chitinolytic activity assay. It counts as functional.
The test system of data set [24] is Candida albicans. The data set is described as follows: Induction of apoptosis in Candida albicans ATCC 90028 planktonic forms assessed as increase in DNA damage at 1 ug/ml by ethidium bromide staining based gel electrophoresis and confocal laser scanning microscopy. The data set is classed as functional, organism-based.
In data set [25] the test system is Candida albicans. The experiment in a line: Induction of chitinase release in Candida albicans ATCC 90028 assessed as p-nitrophenyl release from N-acetyl-beta-D-glucosaminide at 248 uM by chitinolytic activity assay. It counts as functional, organism-based.
In data set [26] the test system is Candida albicans. The data set is described as follows: Induction of apoptosis in Candida albicans ATCC 90028 planktonic forms assessed as accumulation at subG1 phase at 1 to 128 ug/ml by ethidium bromide staining based gel electrophoresis and confocal laser scanning microscopy. The data set is classed as functional, organism-based.
For data set [27], the system named is Candida albicans. The data set is described as follows: Inhibition of biofilm formation of Candida albicans ATCC 90028 up to 248 uM […] by XTT assay. It counts as functional, organism-based.
Data set [28] has as its system Candida albicans. The experiment in a line: Antifungal activity against Candida albicans ATCC 90028 infected in Galleria mellonella larvae infected with 31 uM compound pre-treated cell suspensions assessed as reduction in larval hemocytes incubated in dark for 144 hrs at 30 degC and measured every 24 hrs by hematoxylin and eosin staining-based light microscopic analysis. The data set is classed as functional, organism-based.

Data set [29] concerns Candida albicans. The data set is described as follows: Antibiofilm activity in Candida albicans ATCC 90028 assessed as beta-glucan uniform distribution at 248 uM after 18 hrs by Congo red staining-based confocal laser scanning microscopic analysis. The data set is classed as functional, organism-based. An outline of the steps: as §2
For data set [30], the system named is Candida albicans. The data set is described as follows: Induction of apoptosis in Candida albicans ATCC 90028 planktonic forms assessed as effect on DNA content of necrotic cells at 1 to 128 ug/ml by ethidium bromide staining based gel electrophoresis and confocal laser scanning microscopy. It counts as functional, organism-based.
In data set [31] the test system is Candida albicans. The data set is described as follows: Antibiofilm activity in Candida albicans ATCC 90028 assessed as increase in chitin distribution within biofilm cells at 248 uM after 18 hrs by calcofluor white staining-based confocal laser scanning microscopic analysis. It counts as functional, organism-based.

One may read the inhibition as the change of the read-out against control, counted positive when it falls. In the case of `CC(Cn1cnc2c1c(=O)n(C)c(=O)n2C)OCc1cn(CCCn2nc3c(Br)c(Br)c(Br)c(Br)c3n2)nn1` (configuration not stated), the Ratio in data set [1] is reported as 2. In addition, the Activity was 0.01 to 0.03 µmol/min in data set [2], 80% in data set [4] and “Dose-dependent effect” in [10]. The survival at 24 h, 20 µM in data set [3] lay within 90 to 100%. In data set [5], the viability at 100 µM was 0%. The outcome in data set [6], in data set [7] and in [8] was Active. In [9], the inhibition of growth at 0.0625 µg/mL stood at 99%. Moreover, the inhibition of growth at 8 µg/mL in data set [11] was determined as 99.1%. Further, the inhibition of growth at 2 µg/mL in data set [12] is 99.1%. In addition, the viability at 200 µM in [13] worked out at 0%. Also, the outcome in data set [14] was inactive. The inhibition at 20 µM in [15] was determined as 47%. Further, the survival at 20 µM in data set [16] came out at 100%. Moreover, the “log(activity)” value in data set [17] was found to be 6.81.
Turning to `CC(CN1c2ccccc2Sc2ccccc21)OC(=O)OC(C)Cn1cnc2c1c(=O)n(C)c(=O)n2C` (configuration not stated), the values for the Activity in data set [18], in [20] and in [23] were 5 - 15%, “Toxic” and 0.01 to 0.03 µmol/min, respectively. The survival at 24 h, 20 µM in data set [3] was in the range of 90 to 100%. The outcome in data set [19], in [22], in data set [24], in data set [25], in data set [26] and in data set [29] was inactive. Moreover, the result in data set [30] was inactive. The molecule also had an inhibition at 248 µM in data set [21] of 61%. In addition, the viability at 100 µM in data set [5] turned out to be 0%. The inhibition of growth at 0.0625 µg/mL in data set [9] was found to be 99.1%. For the same molecule, in data set [11], the inhibition of growth at 8 µg/mL was determined as 100%. Further, in data set [12], the inhibition of growth at 2 µg/mL is 99.5%. Also, the inhibition entry in [27] is “inactive”. Further, in [13], the viability at 200 µM is 0%. For the same molecule, the result in data set [28] and in data set [31] was Active.
